Active and inactive are the calls of the source.
Columns and labels:
A2780 = experiment: Cytotoxicity against human A2780 cells; assay type: functional, cell-based
Outline: (§1)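 Cytotoxicity against a panel of six human tumor lines (A549, Bel-7402, BGC-823, HCT-8, HCT-116, A2780) was measured in vitro by MTT assay.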

Bel-7402 = experiment: Cytotoxicity against human Bel7402 cells; assay type: functional, cell-based; outline: as §1
HCT-116 = experiment: Cytotoxicity against human HCT116 cells; assay type: functional, cell-based; outline: as §1
BGC-823 = experiment: Cytotoxicity against human BGC823 cells; assay type: functional, cell-based; outline: as §1
A549 = experiment: Cytotoxicity against human A549 cells; assay type: functional, cell-based; outline: as §1
HCT-8 = experiment: Cytotoxicity against human HCT8 cells; assay type: functional, cell-based; outline: as §1
[1] = Antiinflammatory activity in rat PMNC assessed as inhibition of platelet-activating factor-induced beta-glucuronidase release; assay type: functional
Outline: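 In vitro assay on rat polymorphonuclear leukocytes stimulated with platelet-activating factor; β-glucuronidase release was measured, with a positive control run alongside. Inhibitory potency is reported as IC50 in µM.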

CS[C@@]12C[C@H]3C(=O)CC[C@H](O)[C@H]3N1C(=O)[C@]1(SC)C[C@H]3C(=O)CC[C@H](O)[C@H]3N1C2=O [EPICOCCIN G]
inactive: inhibition (A2780) | inhibition (Bel-7402) | inhibition (HCT-116) | inhibition (BGC-823) | inhibition (A549) | inhibition (HCT-8)
3.07 µM: IC50 [1]

C[C@@H]1C(=O)O[C@H]2[C@H](O)[C@@]34[C@H]5C[C@@H](C(C)(C)C)[C@]36[C@@H](OC(=O)[C@@H]6O)O[C@@]4(C(=O)O5)[C@@]12O [GINKOLIDE B]
2.35 µM: IC50 [1]

CS[C@@]12C[C@H]3[C@@H]([C@@H](O)CC[C@@H]3O)N1C(=O)[C@@]13C[C@H]4C(=O)C[C@@H](S1)[C@H](O)[C@H]4N3C2=O
inactive: inhibition (A2780) | inhibition (Bel-7402) | inhibition (HCT-116) | inhibition (BGC-823) | inhibition (A549) | inhibition (HCT-8)

CS[C@@]12C[C@H]3C(=O)C[C@H](O)[C@H](O)[C@H]3N1C(=O)[C@@]13C[C@H]4C(=O)C[C@@H](SS1)[C@H](O)[C@H]4N3C2=O
inactive: inhibition (A2780) | inhibition (Bel-7402) | inhibition (HCT-116) | inhibition (BGC-823) | inhibition (A549) | inhibition (HCT-8)

O=C1C[C@H]2SS[C@@]34C[C@@H]1[C@@H]([C@H]2O)N3C(=O)[C@@]12C[C@H]3C(=O)[C@@H](S1)[C@@H](O)[C@H](O)[C@H]3N2C4=O
inactive: inhibition (A2780) | inhibition (Bel-7402) | inhibition (HCT-116) | inhibition (BGC-823) | inhibition (A549) | inhibition (HCT-8)

O=C1CC[C@H](O)[C@H]2[C@H]1C[C@@]13SS[C@]4(C[C@H]5[C@@H]([C@@H](O)CC[C@@H]5O)N4C1=O)C(=O)N23
inactive: inhibition (A2780) | inhibition (Bel-7402) | inhibition (HCT-116) | inhibition (BGC-823) | inhibition (A549) | inhibition (HCT-8)

O=C1C[C@H]2SS[C@@]34C[C@@H]1[C@@H]([C@H]2O)N3C(=O)[C@@]12C[C@H]3C(=O)C[C@@H](S1)[C@H](O)[C@H]3N2C4=O
inactive: inhibition (A2780) | inhibition (Bel-7402) | inhibition (HCT-116) | inhibition (BGC-823) | inhibition (A549) | inhibition (HCT-8)

CS[C@@]12C[C@H]3C(=O)CC[C@H](O)[C@H]3N1C(=O)[C@]1(SC)C[C@H]3[C@@H]([C@@H](O)CC[C@@H]3O)N1C2=O
inactive: inhibition (A2780) | inhibition (Bel-7402) | inhibition (HCT-116) | inhibition (BGC-823) | inhibition (A549) | inhibition (HCT-8)

CCO[C@@H]1[C@H](O)[C@@H]2[C@H]3C[C@@]4(S[C@@H]1C3=O)C(=O)N1[C@@H]3[C@@H](O)[C@H]5CC(=O)[C@@H]3C[C@@]1(SS5)C(=O)N24 [EPICOCCIN S]
4.95 µM: IC50 [1]
inactive: inhibition (A2780) | inhibition (Bel-7402) | inhibition (HCT-116) | inhibition (BGC-823) | inhibition (A549) | inhibition (HCT-8)

O=C1C[C@@H]2SS[C@@]34C[C@@H]1[C@@H]([C@H]2O)N3C(=O)[C@@]12C[C@H]3C(=O)[C@H](S1)[C@H](O)[C@H](O)[C@H]3N2C4=O
inactive: inhibition (A2780) | inhibition (Bel-7402) | inhibition (HCT-116) | inhibition (BGC-823) | inhibition (A549) | inhibition (HCT-8)

CS[C@@]12CC3=CC=C[C@H](O)[C@H]3N1C(=O)[C@]13C[C@@]4(O)[C@H](C=C[C@H](O)[C@H]4N1C2=O)S3
inactive: inhibition (A2780) | inhibition (Bel-7402) | inhibition (HCT-116) | inhibition (BGC-823) | inhibition (A549) | inhibition (HCT-8)

O=C1N[C@@H](Cc2ccccc2)C(=O)N[C@H]1Cc1ccccc1
inactive: inhibition (A2780) | inhibition (Bel-7402) | inhibition (HCT-116) | inhibition (BGC-823) | inhibition (A549) | inhibition (HCT-8)

O=C1C[C@H]2S[C@@]34C[C@@H]1[C@@H]([C@H]2O)N3C(=O)[C@@]12C[C@H]3C(=O)[C@@H](S1)[C@H](O)[C@H](O)[C@H]3N2C4=O [EPICOCCIN E]
1.98 µM: IC50 [1]
inactive: inhibition (A2780) | inhibition (Bel-7402) | inhibition (HCT-116) | inhibition (BGC-823) | inhibition (A549) | inhibition (HCT-8)

CS[C@@]12C[C@H]3C(=O)CC[C@H](O)[C@H]3N1C(=O)[C@@]13C[C@H]4C(=O)C[C@@H](S1)[C@H](O)[C@H]4N3C2=O
inactive: inhibition (A2780) | inhibition (Bel-7402) | inhibition (HCT-116) | inhibition (BGC-823) | inhibition (A549) | inhibition (HCT-8)

O=C1C[C@H]2SS[C@@]34C[C@@H]1[C@@H]([C@H]2O)N3C(=O)[C@]12C[C@H]3C(=O)[C@H](C[C@H](O)[C@H]3N1C4=O)S2
inactive: inhibition (A2780) | inhibition (Bel-7402) | inhibition (HCT-116) | inhibition (BGC-823) | inhibition (A549) | inhibition (HCT-8)

CS[C@@]12C[C@H]3C(=O)C=C[C@H](O)[C@H]3N1C(=O)[C@]1(SC)C[C@H]3C(=O)CC[C@H](O)[C@H]3N1C2=O
inactive: inhibition (A2780) | inhibition (Bel-7402) | inhibition (HCT-116) | inhibition (BGC-823) | inhibition (A549) | inhibition (HCT-8)

CS[C@@]12C[C@H]3C(=O)CC[C@H](O)[C@H]3N1C(=O)[C@@]13C[C@H]4C(=O)C[C@@H](SS1)[C@H](O)[C@H]4N3C2=O [EPICOCCIN M]
inactive: inhibition (A2780) | inhibition (Bel-7402) | inhibition (HCT-116) | inhibition (BGC-823) | inhibition (A549) | inhibition (HCT-8)
4.16 µM: IC50 [1]

O=C1C[C@@H]2SS[C@@]34C[C@@H]1[C@@H]([C@H]2O)N3C(=O)[C@@]12C[C@H]3C(=O)C[C@H](SS1)[C@H](O)[C@H]3N2C4=O
inactive: inhibition (A2780) | inhibition (Bel-7402) | inhibition (HCT-116) | inhibition (BGC-823) | inhibition (A549) | inhibition (HCT-8)

O=C1N2[C@H]3[C@H](C[C@]24SS[C@]12C[C@H]1[C@@H]([C@@H](O)CC[C@@H]1O)N2C4=O)[C@@H](O)CC[C@@H]3O
inactive: inhibition (A2780) | inhibition (Bel-7402) | inhibition (HCT-116) | inhibition (BGC-823) | inhibition (A549) | inhibition (HCT-8)

CS[C@@]12C[C@H]3[C@@H]([C@@H](O)CC[C@@H]3O)N1C(=O)[C@]1(SC)C[C@H]3[C@@H]([C@@H](O)CC[C@@H]3O)N1C2=O
inactive: inhibition (A2780) | inhibition (Bel-7402) | inhibition (HCT-116) | inhibition (BGC-823) | inhibition (A549) | inhibition (HCT-8)

— ChEMBL document CHEMBL1177738, “Thiodiketopiperazines produced by the endophytic fungus Epicoccum nigrum” (J Nat Prod, 2010)
